Active and inactive are the calls of the source.
Assays:
[1] = Reduction in SREBP-1c mRNA expression in mouse 3T3L1 cells at 1 to 50 uM after 72 hrs by RT-PCR method; format: functional, cell-based; conditions: 3T3-L1
Method in brief: (§1)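 3T3-L1 preadipocytes grown in DMEM with 10% FBS at 37 °C under 5% CO2. Differentiation starts 2 days post-confluence (day 0) with IBMX, 100 ng/mL dexamethasone and insulin for 3 d, then insulin in 10% FBS/DMEM for 3 d, then basic medium for 3 d. Compound is added on day 0 and renewed at day 3. Vehicle control receives the same volume of DMSO.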

[2] = Reduction in C/EBPbeta mRNA expression in mouse 3T3L1 cells at 25 uM by RT-PCR method; format: functional, cell-based; conditions: 3T3-L1, TDE = time-dependent effect; method in brief: as §1
[3] = Reduction in C/EBPdelta mRNA expression in mouse 3T3L1 cells at 25 uM by RT-PCR method; format: functional, cell-based; conditions: 3T3-L1, TDE = time-dependent effect; method in brief: as §1
[4] = Reduction in C/EBPalpha mRNA expression in mouse 3T3L1 cells at 25 uM by RT-PCR method; format: functional, cell-based; conditions: 3T3-L1, TDE = time-dependent effect
[5] = Reduction in C/PPARgamma mRNA expression in mouse 3T3L1 cells at 25 uM by RT-PCR method; format: functional, cell-based; conditions: 3T3-L1, TDE = time-dependent effect; method in brief: as §1
[6] = Reduction in C/EBPalpha protein expression in mouse 3T3L1 cells at 1 to 50 uM by Western blot method; format: functional, cell-based; conditions: 3T3-L1
Method in brief: (§2)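 Mouse 3T3-L1 cells taken through the differentiation protocol, with compound or DMSO vehicle given from day 0 and renewed at day 3. Cells lysed on ice for 0.5 h in RIPA with PMSF, Na3VO4, NaF and protease inhibitors, then centrifuged at 12,000g. Lysates run on 12% SDS-PAGE and transferred to PVDF. Blots probed overnight at 4 °C and detected with HRP secondary. Bands quantified by optical density against GAPDH. Three independent experiments.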

[7] = Reduction in PPARgamma protein expression in mouse 3T3L1 cells at 1 to 50 uM by Western blot method; format: functional, cell-based; conditions: 3T3-L1; method in brief: as §1
[8] = Reduction in SREBP-1c protein expression in mouse 3T3L1 cells at 1 to 50 uM by Western blot method; format: functional, cell-based; conditions: 3T3-L1; method in brief: as §1
[9] = Reduction in SCD1 protein expression in mouse 3T3L1 cells at 1 to 50 uM after 9 days by Western blot method; format: functional, cell-based; conditions: 3T3-L1; method in brief: as §1
[10] = Reduction in FAS protein expression in mouse 3T3L1 cells at 1 to 50 uM after 9 days by Western blot method; format: functional, cell-based; conditions: 3T3-L1; method in brief: as §1
[11] = Reduction in ACC protein expression in mouse 3T3L1 cells at 1 to 50 uM after 9 days by Western blot method; format: functional, cell-based; conditions: 3T3-L1; method in brief: as §2
3T3-L1 [12] = test: Increase in AMPKalpha Thr172 phosphorylation in mouse 3T3L1 cells at 1 to 50 uM after 9 days by Western blot method; format: cell-based; method in brief: as §2
3T3-L1 [13] = test: Increase in AMPKbeta Ser108 phosphorylation in mouse 3T3L1 cells at 1 to 50 uM after 9 days by Western blot method; format: cell-based; method in brief: as §2
3T3-L1 [14] = test: Activation of AMPK in mouse 3T3L1 cells assessed as increase in ACC Ser79 phosphorylation at 1 to 50 uM after 9 days by Western blot method; format: cell-based; method in brief: as §2
[15] = Reduction in AMPKalpha protein expression in mouse 3T3L1 cells at 1 to 50 uM after 9 days by Western blot method; format: functional, cell-based; conditions: 3T3-L1; method in brief: as §2
[16] = Reduction in AMPKbeta protein expression in mouse 3T3L1 cells at 1 to 50 uM after 9 days by Western blot method; format: functional, cell-based; conditions: 3T3-L1; method in brief: as §2
3T3-L1 [17] = test: Increase in AMPKalpha Thr172 phosphorylation in mouse 3T3L1 cells at 25 uM by Western blot method; format: cell-based; conditions: TDE = time-dependent effect
3T3-L1 [18] = test: Reduction in AMPKalpha1 mRNA expression in mouse 3T3L1 cells at 25 uM after 24 hrs by RT-PCR method; format: functional, cell-based
3T3-L1 [19] = test: Reduction in AMPKalpha2 mRNA expression in mouse 3T3L1 cells at 25 uM after 24 hrs by RT-PCR method; format: functional, cell-based
3T3-L1 [20] = test: Inhibition of adipogenesis in mouse 3T3L1 cells assessed as reduction in triglyceride content at 25 uM by colorimetric assay; format: functional, cell-based
3T3-L1 [21] = test: Increase in AMPKalpha Thr172 phosphorylation in mouse 3T3L1 cells at 25 uM after 9 days by Western blot method; format: cell-based; method in brief: as §2
3T3-L1 [22] = test: Activation of AMPK in mouse 3T3L1 cells assessed as increase in ACC Ser79 phosphorylation at 25 uM after 9 days by Western blot method; format: cell-based; method in brief: as §2
[23] = Reduction in SREBP-1c protein expression in mouse 3T3L1 cells at 25 uM after 3 days by Western blot method; format: functional, cell-based; conditions: 3T3-L1; method in brief: as §1
[24] = Reduction in PPARgamma protein expression in mouse 3T3L1 cells at 25 uM after 3 days by Western blot method; format: functional, cell-based; conditions: 3T3-L1; method in brief: as §1
[25] = Reduction in C/EBPalpha protein expression in mouse 3T3L1 cells at 25 uM after 3 days by Western blot method; format: functional, cell-based; conditions: 3T3-L1; method in brief: as §1
[26] = Reduction in FAS protein expression in mouse 3T3L1 cells at 25 uM after 9 days by Western blot method; conditions: 3T3-L1
[27] = Reduction in SCD1 protein expression in mouse 3T3L1 cells at 25 uM after 9 days by Western blot method; conditions: 3T3-L1

Measured: Activity

O=Cc1c(-c2nc3ccccc3c(=O)[nH]2)[nH]c2ccccc12
active: [1] | [2] tde | [3] tde | [4] tde | [5] tde | [6] | [7] | [8] | [9] | [10] | [11] | 3T3-L1 [12] Dose-dependent effect | 3T3-L1 [13] Dose-dependent effect | 3T3-L1 [14] | [15] | [16] | 3T3-L1 [17] tde | 3T3-L1 [18] | 3T3-L1 [19] | 3T3-L1 [20] | 3T3-L1 [21] | 3T3-L1 [22] | [23] | [24] | [25] | [26] | [27]
